Screens from PubChem BioAssay.
Calb FLC: affects C. albicans growth with fluconazole. C. albicans CaCi-2 (fluconazole-resistant clinical isolate) + fluconazole, Alamar Blue growth, 48 h. growth inhibition, % (concentration not given with the values). hit rate 0.57% among 300,000;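 active = growth inhibition above about 58% in most replicates, limit read from the data, passing the limit was not always enough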;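 also: all wells also contain fluconazole at 8 µg/ml as a sub-toxic cotreatment; 0% = median of DMSO wells and 100% = median of geldanamycin control wells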
T cruzi inh: T. cruzi replication inhibition | T. cruzi beta-gal in NIH3T3, luminescence, 90 h | inhibition, % (concentration not given with the values) | hit rate 1.4% among 300,000;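 active = mean inhibition across valid replicates above about 55%, limit read from the data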;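 also: signal also drops with host cell toxicity which is not excluded here; 0% = plate median of DMSO wells and 100% = zero luminescence signal; higher percent means less beta-gal luminescence so fewer parasites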
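Read-out: Parasite load inhibition, % | Test system: Mouse NIH/3T3 fibroblasts infected with β-gal-expressing T. cruzi Tulahuen C4 | Amount: 5,000 cells/well | Medium: DMEM, 2% fetal bovine serum | Signal: GalScreen β-gal luminescence, detergent lysis, 60 min | Timing: 3 h attach, ≥90 h co-culture | Also added: Tulahuen C4 trypomastigotes, 5000/well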
NALP1 yeast inh: inhibitors of NALP1 inflammasome in yeast. AID 2071. S. cerevisiae NALP1/ASC/caspase-1 growth, X-gal OD620, 72 h. hit rate 0.61% among 280,000. inhibition, % at 10 µM; in the data active = inhibition mostly above about 24%, no sharp cut-off; inactive = mostly below about 32%
NALP3 yeast inh: blocks the NALP3 inflammasome reconstituted in yeast | hit rate 0.39% among 330,000 | Yeast reconstituted NLRP3/ASC/caspase-1, beta-gal luminescence, 24 h | inhibition, % at 10 µM | AID 2825;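 active = inhibition of 50% or more; inactive = inhibition below 50%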;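 also: plate controls were induced DMSO wells for no effect and uninduced yeast grown without galactose for full effect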
PolyA inhibitor: yeast polyadenylation inhibition; S. cerevisiae SKY197-pL101 polyadenylation reporter, beta-gal luminescence; efflux-impaired pdr1/pdr3 knockout yeast; score 100 = 6 SD above DMSO; activity score, % at 12 µM; hit rate 0.02% among 300,000;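 active = lowest replicate activity score at least 50, where 100 means six control SD above control mean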;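 also: yeast exposed to compound for 9 h at 30 °C; higher score means more reporter readthrough which indicates perturbed polyadenylation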
Lmaj promast: inhibitors of Leishmania major promastigote growth; Leishmania major promastigotes, resazurin fluorescence viability; inhibition, % at 10 µM; hit rate 9% among 200,000; in the data active = inhibition above about 50%;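 also: promastigotes grown with compound for 44 hours at 28 °C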
The depositor's hits bear a star; ? = inconclusive; / = no result given. Only a selection was taken, and hits are over-represented in it overall.

SMILES	Calb FLC	T cruzi inh	NALP1 yeast inh	NALP3 yeast inh	PolyA inhibitor	Lmaj promast
CC1CN(CC(O)COC2CCC(C(C)(C)C)CC2)CC(C)O1 (configuration not stated)	-13	15	23	14	-75	90*
CCC(=O)Nc1ccc(Nc2ccccc2)cc1	-33	0	42	16	3	93*
COc1ccccc1N1CCN(C2CCN(S(=O)(=O)c3ccc4ccccc4c3)CC2)CC1	9	25	10	29	2	55*
CC(=O)Nc1ccc(NC(=O)CSc2ccc3nnc(CCNS(=O)(=O)c4ccc(C)cc4)n3n2)cc1	77*	-20	26	7	4	/
CC(=O)C12CCCCC1CC1[C@@H]3CC(C)C4=CC(=O)CC[C@]4(C)C3CC[C@@]12C (some centres not stated)	-3	5	13	5	1	/
CCOc1cccc(CNn2cnnc2)c1OCc1ccccc1Cl	-1	3	-3	9	-5	4
CC1CCCCC1NC(=O)/C(C#N)=C/c1ccccc1F (configuration not stated)	-2	5	62	21	-1	100*
CC1Cc2ccccc2N1C(=O)c1cccnc1 (configuration not stated)	4	-9	26	-6	16	-4
NS(=O)(=O)c1ccc(N2N=C(c3ccccc3)CC2c2ccc(F)cc2)cc1 (configuration not stated)	28	38	25	8	?	98*
Cn1cnc([N+](=O)[O-])c1Oc1cccc2ccccc12	-6	-12	6	-17	-13	73*
Cc1ccc(CSCC(=O)N2CCN(Cc3ccc4c(c3)OCO4)CC2)cc1	2	-2	19	9	-26	59*
COc1ccc(NC(=O)C2CCN(S(=O)(=O)c3c(C)noc3C)CC2)cc1OC	-6	3	24	15	-18	/
O=C(COc1ccc(-c2nnco2)cc1)N1CCN(S(=O)(=O)c2ccccc2)CC1	-18	-9	-13	19	1	-3
O=C1C2C3CCC(C3NCc3ccccc3)C2C(=O)N1Cc1ccccc1 (configuration not stated)	-6	13	20	5	-2	60*
N=c1sccn1CC(=O)Nc1ccccc1Oc1ccccc1	-12	?	38*	18	-6	4
CCc1nc2ccccc2n1CC1CC1(Cl)Cl (configuration not stated)	0	-7	37*	-17	-19	13
COc1cc(OC)c(-c2nnc(-c3ccc(OC)c(OC)c3OC)o2)cc1OC	0	13	46	12	12	56*
CCN(CC)C(=O)CCCC(=O)N(CC)CC	15	-12	-3	10	-9	-5
Cc1ccc(Cl)cc1N(CC(=O)Nc1cccc(N(C)S(C)(=O)=O)c1)S(C)(=O)=O	20	-1	22	21	10	3
CCSc1nnc(NC(=O)C(C)Sc2nc3ccccc3[nH]2)s1 (configuration not stated)	3	-16	23	-9	-13	-4
O=C(Nc1cccc(-c2nnc(-c3ccco3)o2)c1)C(c1ccccc1)c1ccccc1	2	36	5	21	-18	100*
CCN1CCN(Cc2cccc(Oc3ccc(Cl)cc3)c2)CC1	-34	?	4	25	3	96*
CC1Cc2ccccc2N1C(=S)NC(=O)C1(C)CC1(Cl)Cl (configuration not stated)	-11	-14	-5	11	-28	-3
CCC(=O)NC(c1cccs1)c1cc(Cl)c2ccccc2c1O (configuration not stated)	/	/	/	22	/	/
C#CCSc1ncc(S(=O)(=O)c2ccccc2)c(=O)[nH]1	7	-8	-20	1	-4	-6
SMILES	Calb FLC	T cruzi inh	NALP1 yeast inh	NALP3 yeast inh	PolyA inhibitor	Lmaj promast
O=C(Nc1nnc(-c2ccc3c(c2)OCCO3)o1)C1CCCCC1	11	-11	22	-6	13	72*
O=C(COc1ccccc1)NCC(=O)N1CCCCCC1	/	/	/	10	/	/
COc1ccc(CNC(=O)C2CCCN(S(=O)(=O)c3ccc(F)cc3)C2)cc1 (configuration not stated)	-3	4	8	6	8	/
Cc1cccc2cc(CN(CCN(C)C)C(=S)Nc3ccccc3)c(=O)[nH]c12	0	-6	13	-6	-3	79*
CNC(=S)N1N=C(c2ccc(Br)cc2)CC1c1ccc(OC)cc1 (configuration not stated)	-5	34	15	28	-2	99*
NNC(=S)NC1CCS(=O)(=O)C1 (configuration not stated)	-1	-4	/	3	1	/
CCc1ccc(N2C(=O)CC(Cn3nc(C)cc3C)C2=O)cc1 (configuration not stated)	-6	-10	-9	6	15	/
O=C1/C(=C/c2cccnc2)CC/C1=C\c1cccnc1	10	2	28	2	-13	82*
Cc1ccccc1Nc1nc(N)nc(COC(=O)c2cccc(S(=O)(=O)NCc3ccccc3)c2)n1	-9	-23	35	18	-1	43
O=C(NC1CCCCC1)C(c1cccnc1)N(C(=O)CCl)c1cccc(Cl)c1 (configuration not stated)	-2	31	39	5	4	100*
CC(C)COc1ccc(N)cc1OCC(C)C	-30	44	10	20	-11	-5
CCn1c(SCC(=O)N/N=C/c2ccc(OC)c(OC)c2)nc2ccccc21	-1	/	34	11	-12	97*
Cc1cccc(C)c1OCC(O)CN1CCC(CN2C(=O)c3cccc4cccc(c34)C2=O)CC1 (configuration not stated)	22	44	43*	24	20	93*
Cc1cccc(N=C2NC(=O)/C(=C3/C(=O)N(C)c4ccccc43)S2)c1C	14	5	-3	12	-12	68*
COc1ccc(C(=O)/C=C2/C(=O)Nc3ccccc32)cc1OC	15	13	-5	26	-9	/
Cc1ccccc1NC(=O)C(C)OC(=O)C1CC(=O)N(Cc2ccco2)C1 (configuration not stated)	/	/	/	9	/	/
Cc1nn(C2CCS(=O)(=O)C2)c(Cl)c1/C=C/C(=O)OCC(=O)c1cc(C)n(-c2ccc(F)cc2)c1C (configuration not stated)	8	7	31	-2	8	98*
O=C(Nc1cccc(NC(=O)c2sc3ccccc3c2Cl)c1)c1ccco1	-1	-3	13	7	-20	81*
C(=N\Nc1nc(N2CCCCC2)nc(N2CCCCC2)n1)/c1c[nH]c2ccccc12	-31	19	-23	17	-18	32
CCOc1ccc2nc(NC3=NC(C)(C)C=C(C)N3)nc(C)c2c1	-12	46	28	-6	10	98*
COc1ccc(CN2CCN(C(=O)c3ccc(-c4ccccc4)cc3)CC2)c(OC)c1OC	1	12	22	18	5	15
